# Data: ChEMBL document CHEMBL1157300, “(+)-N-Deoxymilitarinone A, a neuritogenic pyridone alkaloid from the insect pathogenic fungus Paecilomyces farinosus” (J Nat Prod, 2006)
# The source made the active and inactive calls. The rule behind the calls is not given here.
# How the values were obtained:
# PC-12 [1] = assay: Neuritogenic activity in rat PC12 cells assessed as neurite length equal or less than cell body at 100 uM after 48 hrs; type: functional
# How it was run: (§1)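 PC-12 cells on collagen (1 × 10^5 cells/mL, 4 h pre-culture) treated in duplicate for 48 h, compound delivered in MeOH (0.3% final); NGF 10 ng/mL and 0.3% MeOH controls. By phase contrast, over 300 cells or aggregates per well in six random fields classed as round with no neurite, neurite ≤ cell body, or neurite ≥ twice cell diameter; given as % of cells.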
# [2] = Cytotoxicity against human IMR32 cells assessed as cell viability at 100 uM by MTT assay relative to control; type: cell-based, IMR-32; conditions: read-out: Activity
# How it was run: (§2)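 IMR-32 cells grown in MEM/F12 with 10% fetal bovine serum; viability read by MTT assay in 96-well format. Test concentrations were 1, 10 and 100 µM, each tested six times.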
# [3] = Cytotoxicity against human IMR32 cells assessed as cell viability at 10 uM by MTT assay relative to control; type: cell-based; conditions: imr-32, 10 µM; how it was run: as §2
# PC-12 [4] = assay: Induction of neurite outgrowth in rat PC12 cells at 10 uM after 48 hrs; type: functional, cell-based
# How it was run: (§3)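 PC-12 cells plated on collagen at 1 × 10^5 cells/mL and cultured 4 h. Compound added from MeOH at 3.3, 10, 33 or 100 µM (0.3% MeOH final), in duplicate, then incubated 48 h. Positive control NGF 10 ng/mL; negative control 0.3% MeOH. Over 300 cells or aggregates per well in six random fields scored by phase-contrast microscopy for neurite outgrowth.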
# PC-12 [5] = assay: Neuritogenic activity in rat PC12 cells assessed as round shaped cells with no neurite outgrowth at 100 uM after 48 hrs; type: functional; how it was run: as §1
# [6] = Cytotoxicity against human IMR32 cells assessed as cell viability at 1 uM by MTT assay relative to control; type: cell-based; conditions: imr-32, 1 µM; how it was run: as §2
# PC-12 [7] = assay: Induction of neurite outgrowth in rat PC12 cells at 100 uM after 48 hrs; type: functional; how it was run: as §3
# PC-12 [8] = assay: Neuritogenic activity in rat PC12 cells assessed as neurite length equal or less than cell body at 33 uM after 48 hrs; type: functional; how it was run: as §1
# PC-12 [9] = assay: Neuritogenic activity in rat PC12 cells assessed as round shaped cells with no neurite outgrowth at 33 uM after 48 hrs; type: functional; how it was run: as §1
# PC-12 [10] = assay: Induction of neurite outgrowth in rat PC12 cells at 33 uM after 48 hrs; type: functional; how it was run: as §3
# PC-12 [11] = assay: Neuritogenic activity in rat PC12 cells assessed as neurite length twice the cell diameter or longer at 100 uM after 48 hrs; type: functional; how it was run: as §1
# PC-12 [12] = assay: Induction of neurite outgrowth in rat PC12 cells at 3.3 uM after 48 hrs; type: functional, cell-based; how it was run: as §3
compound,measurement,setting,value
CC[C@@H](C)C[C@@H](C)/C=C(C)/C=C/C=C/C(=O)c1c(O)c([C@]2(O)CC[C@@H](O)CC2)c[nH]c1=O [N-DEOXYMILITARINONE A],Activity,PC-12 [1],30%
same,viability at 100 µM,[2],22%
same,Activity,[3],Not Active
same,Activity,PC-12 [4],inactive
same,Activity,PC-12 [5],49%
same,Activity,[6],Not Active
same,Activity,PC-12 [7],51%
same,Activity,PC-12 [8],12%
same,Activity,PC-12 [9],88%
same,Activity,PC-12 [10],12%
same,Activity,PC-12 [11],21%
same,Activity,PC-12 [12],inactive
